Test results: article PMC12376879 (RSC Advances, 2025)

Molecular target: human serum albumin (HSA) (Homo sapiens, UniProt P02768)
Test: Isothermal titration calorimetry with HSA
Format: binding
Outline: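 HSA (60 μM) in the sample cell, titrated with test compound from the syringe. All solutions were in 5% DMSO in 20 mM phosphate buffer, pH 7.4, with the same solution in the reference cell. Concentrations were set by A280. The run was 19 injections (0.4 μl, then 18 × 2 μl) at 150 s intervals, stirring at 750 rpm. Ligand-into-buffer dilution heats were subtracted. Ka, n, ΔH and ΔS were fitted; ΔG was calculated from them.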

Chain of human serum albumin (HSA) (P02768 25-609): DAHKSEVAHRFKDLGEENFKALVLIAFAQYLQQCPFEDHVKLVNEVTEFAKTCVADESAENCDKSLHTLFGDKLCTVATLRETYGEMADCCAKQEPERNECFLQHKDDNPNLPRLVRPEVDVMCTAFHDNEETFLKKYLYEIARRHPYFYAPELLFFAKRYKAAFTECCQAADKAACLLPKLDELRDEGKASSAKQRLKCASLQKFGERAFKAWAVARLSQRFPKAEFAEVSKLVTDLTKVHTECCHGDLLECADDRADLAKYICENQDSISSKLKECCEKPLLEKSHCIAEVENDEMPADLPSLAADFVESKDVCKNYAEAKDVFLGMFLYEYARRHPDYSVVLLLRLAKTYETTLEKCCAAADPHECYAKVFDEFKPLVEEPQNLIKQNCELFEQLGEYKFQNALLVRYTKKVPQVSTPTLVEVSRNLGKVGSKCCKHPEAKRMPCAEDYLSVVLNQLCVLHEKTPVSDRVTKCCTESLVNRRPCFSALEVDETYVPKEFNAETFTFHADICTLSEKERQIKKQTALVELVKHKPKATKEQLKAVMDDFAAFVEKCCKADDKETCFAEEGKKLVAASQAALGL

Enthalpy (ΔHm), ITC (298 K, HSA): -2.53 kcal/mol
Gibbs free energy (ΔGm), ITC (298 K, HSA): -6.84 kcal/mol
Stoichiometry (n), ITC (298 K, HSA): 0.9
Entropy (ΔS) of binding to HSA (calculated from ITC results): +60.4 J K^−1 mol^−1
Structure (SMILES): Cc1ccnc2c1NC(=O)c1cccnc1N2C1CC1 [nevirapine]
